# Data reported in ChEMBL document CHEMBL6071149, “Synthesis and photo-induced anticancer activity of new 2-phenylethenyl-1H-benzo[e]indole dyes” (Eur J Med Chem, 2024).
# The source made the active and inactive calls. The calls are words filed in the database; no cut-off is given here.
# Key:
# G-361 [1] = experiment: Induction of apoptosis in human G361 cells assessed as increase in cleaved PARP-1 level upto 4 uM pretreated for 4 hrs followed by light irradiation of 10 J/cm2 at 414 nm measured after 20 hrs by Western blot analysis; assay type: functional, cell-based; details: time 24.0 hrs
# Procedure, shortened: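 Compound exposure 4 h, then 414 nm irradiation, then 20 h further incubation. Lysates made in RIPA buffer, separated by SDS-PAGE and blotted to nitrocellulose. Primary antibodies in TBS with 4 % BSA and 0.1 % Tween 20, incubated overnight. Peroxidase secondary antibody with chemiluminescent detection. GAPDH served as loading control.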
# G-361 [2] = experiment: Induction of ROS production in human G361 cells assessed as increase in hydroxyl radical production upto 4 uM pretreated for 4 hrs followed by replacement of medium containing probe without compound for 30 mins and subsequent light irradiation of 5 to 10 J/cm2 measured immediately by DHR-123 probe based analysis; assay type: functional, cell-based
# Procedure, shortened: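 Compound exposure 4 h, then medium replaced with PBS containing 5 µM DHR123 probe for 30 min. Probe removed, cells in PBS irradiated at 5 or 10 J/cm², dark samples in parallel. Fluorescence read immediately at 490/525 nm.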
smiles,measurement,setting,value
COc1ccc(/C=C/C2=Nc3ccc4ccccc4c3C2(C)C)cc1[N+](=O)[O-],Activity,G-361 [1],Active
same,Activity,G-361 [2],Active
